{"data": "Assay results gathered from unrelated publications", "cell line": "HeLa", "effect on": "cell growth or viability", "note": "Compare with care: the assays were run in different laboratories."}
{"SMILES": "COc1ccc(C(=O)O[C@@H]2CN3Cc4c(cc5c(c4OC)OCO5)[C@@]24C=C[C@H](OC)C[C@@H]34)cc1", "assay": "WST-1", "conditions": "48 h", "IC50": "> 10 µM"}
{"SMILES": "COc1cc(OC)c2c(=O)cc(-c3ccccc3Br)oc2c1-c1c(OC)cc(OC)c2c(=O)cc(-c3ccccc3Br)oc12", "assay": "MTT", "conditions": "48 h", "IC50": "10.4 µM"}
{"SMILES": "CN(C)CCOc1cc(NC(=O)c2cc(Cl)cc(C(=O)Nc3cc(OCCN(C)C)c4ccccc4n3)n2)nc2ccccc12", "assay": "ATP luminescence", "conditions": "72 h", "IC50": "3.2 µM"}
{"SMILES": "O=C(CCc1cccc2c1B(O)OC2)Nc1ccc(-c2ccccc2)cc1", "assay": "ATP luminescence", "conditions": "72 h", "IC50": "> 31.6 µM"}
{"SMILES": "COc1cccc(C(=O)c2cc3c(-c4ccccc4)c(OC)ccc3o2)c1", "IC50": "5.4 µM"}
{"SMILES": "COC(=O)CN=c1scc(-c2ccccc2)n1-c1ccccc1[N+](=O)[O-]", "assay": "MTT", "IC50": "6.02 µM"}
{"SMILES": "COc1ccc(-c2cc(=O)c3c(OC)cc(OC)cc3o2)cc1", "assay": "MTT", "conditions": "48 h", "IC50": "33 µM"}
{"SMILES": "CCCC(O)C#CC#CC(O)CCC (stereo not drawn)", "assay": "MTT", "conditions": "24 h", "IC50": "19.3 µg/mL"}
{"SMILES": "CC1(C)SC2C(NC(=O)C(NC(=O)C3=C(O)C(Cc4ccc(O)cc4)NC3=O)c3ccccc3)C(=O)N2C1C(=O)O (stereo not drawn)", "assay": "ATP luminescence", "conditions": "48 h", "IC50": "93.5 µg/mL"}
{"SMILES": "NCCOc1cc(NC(=O)c2cccc(C(=O)Nc3cc(OCCN)c4ccccc4n3)n2)nc2ccccc12", "assay": "ATP luminescence", "conditions": "72 h", "IC50": "1.2 µM"}
{"SMILES": "C#CCOc1ccc(C(=O)c2cccc(NC(=O)CCc3cccc4c3B(O)OC4)c2)cc1", "assay": "ATP luminescence", "conditions": "72 h", "IC50": "1.33 µM"}
{"SMILES": "C(C#CCC1CCCCC1)#CCC1CCCCC1", "assay": "MTT", "conditions": "24 h", "IC50": "117 µg/mL"}
{"SMILES": "COc1cc(OC)c2c(=O)cc(-c3ccc(C(F)(F)F)cc3)oc2c1", "assay": "MTT", "conditions": "48 h", "IC50": "> 100 µM"}
{"SMILES": "CC1(C)S[C@@H]2[C@H](NC(=O)[C@H](N)c3ccccc3)C(=O)N2[C@H]1C(=O)O", "assay": "ATP luminescence", "conditions": "48 h", "IC50": "72.7 µg/mL"}
{"SMILES": "COc1cc(C(=O)Nc2cc(OC)c3ccccc3n2)nc(C(=O)Nc2cc(OC)c3ccccc3n2)c1", "assay": "ATP luminescence", "conditions": "72 h", "IC50": "> 40 µM"}
{"SMILES": "C=CCC[C@@H]1NC(=O)[C@H]2CCCN2C(=O)[C@H](Cc2ccccc2)NC(=O)C(C)(C)NC1=O", "assay": "XTT", "IC50": "> 100 µM"}
{"SMILES": "COc1cc(C)c(-c2c(C)cc(OC)c3c(=O)cc(-c4cccc(Br)c4)oc23)c2oc(-c3cccc(Br)c3)cc(=O)c12", "assay": "MTT", "conditions": "48 h", "IC50": "> 100 µM"}
{"SMILES": "NCCCOc1cc(NC(=O)c2cc(Cl)cc(C(=O)Nc3cc(OCCCN)c4ccccc4n3)n2)nc2ccccc12", "assay": "ATP luminescence", "conditions": "72 h", "IC50": "0.7 µM"}
{"SMILES": "COc1ccc(C(=O)c2cc3c(-c4ccccc4)c(OC)ccc3o2)cc1", "IC50": "1.3 µM"}
{"SMILES": "COC(=O)CN=c1scc(-c2ccccc2)n1-c1ccc(OC)cc1", "assay": "MTT", "conditions": "72 h", "IC50": "6.75 µM"}
{"SMILES": "COc1cc(C)cc2oc(-c3ccccc3)cc(=O)c12", "assay": "MTT", "conditions": "48 h", "IC50": "82.5 µM"}
{"SMILES": "O=C(/C=C/c1cccc2c1B(O)OC2)Nc1ccccc1", "assay": "ATP luminescence", "conditions": "72 h", "IC50": "> 31.6 µM"}
{"SMILES": "CC(=O)O[C@H](C)C(=O)CCCCCCC(=O)Nc1ccccc1", "assay": "XTT", "IC50": "> 50 µM"}
{"SMILES": "Brc1ccc(C#CC#Cc2ccc(Br)cc2)cc1", "assay": "MTT", "conditions": "24 h", "IC50": "16.3 µg/mL"}
{"SMILES": "COc1cc(OC)c2c(=O)cc(-c3ccc(C(F)(F)F)cc3)oc2c1-c1c(OC)cc(OC)c2c(=O)cc(-c3ccc(C(F)(F)F)cc3)oc12", "assay": "MTT", "conditions": "48 h", "IC50": "> 100 µM"}
{"SMILES": "COc1ccnc(-c2cc(OC)ccn2)c1", "assay": "MTT", "conditions": "48 h", "IC50": "> 50 µM"}
{"SMILES": "CCOc1cc(OCC)cc(C(=O)O[C@@H]2CN3Cc4c(cc5c(c4OC)OCO5)[C@@]24C=C[C@H](OC)C[C@@H]34)c1", "assay": "WST-1", "conditions": "48 h", "IC50": "5 µM"}
{"SMILES": "Cc1ccc2c(Cl)cc(Cl)c(O)c2n1", "assay": "MTT", "conditions": "48 h", "IC50": "> 100 µM"}
{"SMILES": "OCCCC#CC#CCCCO", "assay": "MTT", "conditions": "24 h", "IC50": "39.3 µg/mL"}
{"SMILES": "COc1cc(C)c(-c2c(C)cc(OC)c3c(=O)cc(-c4ccccc4)oc23)c2oc(-c3ccccc3)cc(=O)c12", "assay": "MTT", "conditions": "48 h", "IC50": "11.8 µM"}
{"SMILES": "C#CCOc1cc(C(=O)Nc2cc(OCCN)c3ccccc3n2)nc(C(=O)Nc2cc(OCCN)c3ccccc3n2)c1", "assay": "ATP luminescence", "conditions": "72 h", "IC50": "5.2 µM"}
{"SMILES": "Cc1c(O)c(=O)ccn1-c1ccc(C(=O)O)cc1", "assay": "MTT", "conditions": "72 h", "IC50": "600 µM"}
{"SMILES": "O=C(Nc1cc(OCCN2CCCC2)c2ccccc2n1)c1cc(OCCN2CCCC2)cc(C(=O)Nc2cc(OCCN3CCCC3)c3ccccc3n2)n1", "assay": "ATP luminescence", "conditions": "72 h", "IC50": "2.3 µM"}
{"SMILES": "CC1(C)SC2C(NC(=O)C(NC(=O)C3=C(O)C4(CC4)NC3=O)c3ccccc3)C(=O)N2C1C(=O)O (stereo not drawn)", "assay": "ATP luminescence", "conditions": "48 h", "IC50": "103 µg/mL"}
{"SMILES": "COc1cc(C)c(-c2c(C)cc(OC)c3c(=O)cc(-c4ccccc4Br)oc23)c2oc(-c3ccccc3Br)cc(=O)c12", "assay": "MTT", "conditions": "48 h", "IC50": "18.5 µM"}
{"SMILES": "CC1(C)CC[C@]2(C(=O)O)CC[C@]3(C)C(=CC[C@@H]4[C@@]5(C)CC[C@H](O)C(C)(C)[C@@H]5CC[C@]43C)[C@@H]2C1", "assay": "MTT", "conditions": "48 h", "IC50": "34.8 µM"}
{"SMILES": "COc1ccc2oc(C(=O)c3ccccc3)cc2c1-c1ccccc1", "IC50": "> 50 µM"}
{"SMILES": "Clc1ccnc2c1ccc1c(Cl)ccnc12", "assay": "MTT", "conditions": "48 h", "IC50": "> 50 µM"}
{"SMILES": "C=CCNC1=C2C[C@@H](C)C[C@H](OC)[C@H](O)[C@@H](C)/C=C(\\C)[C@H](OC(N)=O)[C@@H](OC)/C=C\\C=C(/C)C(=O)NC(=CC1=O)C2=O", "assay": "MTT", "IC50": "0.159 µM"}
{"SMILES": "CC(C)CC1NC(=O)C(C(=O)NC(C(=O)NC2C(=O)N3C2SC(C)(C)C3C(=O)O)c2ccccc2)=C1O (stereo not drawn)", "assay": "ATP luminescence", "conditions": "48 h", "IC50": "69.1 µg/mL"}
{"SMILES": "O=C(Cn1ccnc1[N+](=O)[O-])NCc1ccccc1", "IC50": "> 380 µM"}
{"SMILES": "CC(C)C1NC(=O)C(C(=O)NC(C(=O)NC2C(=O)N3C2SC(C)(C)C3C(=O)O)c2ccccc2)=C1O (stereo not drawn)", "assay": "ATP luminescence", "conditions": "48 h", "IC50": "59 µg/mL"}
{"SMILES": "O=C(Nc1cc(OCCN2CCCC2)c2ccccc2n1)c1cc(Cl)cc(C(=O)Nc2cc(OCCN3CCCC3)c3ccccc3n2)n1", "assay": "ATP luminescence", "conditions": "72 h", "IC50": "4.7 µM"}
{"SMILES": "CC1(C)S[C@@H]2[C@H](NC(=O)C(C(=O)O)c3ccccc3)C(=O)N2[C@H]1C(=O)O (stereo partly drawn)", "assay": "ATP luminescence", "conditions": "48 h", "IC50": "76.2 µg/mL"}
{"SMILES": "Cc1c(O)c(=O)ccn1CCO", "assay": "MTT", "conditions": "72 h", "IC50": "≥ 100 µM"}
